Test results as given in ChEMBL document CHEMBL2176933 (J Med Chem, 2012).

Tests used:
Nucleic Acid = assay: Ratio of drug level CSF to unbound drug level in plasma in cynomolgus monkey at 10 to 65 mg/kg, po administered for 7 days; type: ADME, organism-based, Macaca fascicularis; parameters: dose 10-65 mg/kg, route oral; conditions: in vivo, 168 h
Method in brief: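 Cynomolgus monkeys in a 7-day repeat-dose toxicity study at 10, 25 and 65 mg/kg. Terminal CSF and plasma levels were taken 24 h after the last dose on day 7. Plasma drug was converted to unbound using in vitro plasma protein binding, and the ratio is expressed as CSF over unbound plasma.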

Cynomolgus monkey [1] = assay: Unbound plasma AUC (0 to 24 hrs) in cynomolgus monkey at 65 mg/kg, po administered for 7 days; type: ADME, organism-based, Macaca fascicularis; parameters: dose 65 mg/kg, route oral; conditions: in vivo
[2] = Ratio of unbound drug level in brain to plasma in cynomolgus monkey at 10 to 65 mg/kg, po administered for 7 days; type: ADME, organism-based, Macaca fascicularis; parameters: dose 10-65 mg/kg, route oral; conditions: brain and plasma (unbound)
Method in brief: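 Cynomolgus monkeys in a 7-day repeat-dose toxicity study at 10, 25 and 65 mg/kg. Terminal brain and CSF levels were taken 24 h after the day-7 dose. Total brain/plasma levels were converted to an unbound brain/unbound plasma ratio using in vitro plasma and brain protein binding values.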

Cynomolgus monkey [3] = assay: Unbound plasma AUC (0 to 24 hrs) in cynomolgus monkey at 25 mg/kg, po administered for 7 days; type: ADME, organism-based, Macaca fascicularis; parameters: dose 25 mg/kg, route oral; conditions: in vivo
Cynomolgus monkey [4] = assay: Unbound plasma AUC (0 to 24 hrs) in cynomolgus monkey at 10 mg/kg, po administered for 7 days; type: ADME, organism-based, Macaca fascicularis; parameters: dose 10 mg/kg, route oral; conditions: in vivo
Rattus norvegicus [5] = assay: Unbound plasma AUC (0 to 24 hrs) in Sprague-Dawley rat at 100 mg/kg, po administered for 7 days; type: ADME, organism-based; parameters: dose 100 mg/kg, route oral; conditions: in vivo
Rattus norvegicus [6] = assay: Unbound plasma AUC (0 to 24 hrs) in Sprague-Dawley rat at 50 mg/kg, po administered for 7 days; type: ADME, organism-based; parameters: dose 50 mg/kg, route oral; conditions: in vivo
Rattus norvegicus [7] = assay: Unbound plasma AUC (0 to 24 hrs) in Sprague-Dawley rat at 10 mg/kg, po administered for 7 days; type: ADME, organism-based; parameters: dose 10 mg/kg, route oral; conditions: in vivo
Rattus norvegicus [8] = assay: Toxicity in Sprague-Dawley rat assessed as mortality at 10 to 100 mg/kg, po administered for 7 days; type: organism-based; parameters: dose 10-100 mg/kg, route oral; conditions: in vivo, 168 h
Rattus norvegicus [9] = assay: Unbound plasma AUC (0 to 24 hrs) in Sprague-Dawley rat at 100 mg/kg, po qd for 2 days; type: ADME, organism-based; parameters: dose 100 mg/kg, route oral; conditions: in vivo
Rattus norvegicus [10] = assay: Genotoxicity in Sprague-Dawley rat assessed as micronucleated polychromatic erythrocytes in bone marrow at 100 mg/kg, po qd for 2 days; type: toxicity, organism-based; parameters: dose 100 mg/kg, route oral; conditions: in vivo, 48 h
[11] = Plasma protein binding in cynomolgus monkey; type: ADME, cell-free, Macaca fascicularis; conditions: read-out: PPB (converted)
Mus musculus [12] = assay: Inhibition of LRRK2 G2019S mutant phosphorylation at Ser1292 in po dosed BAC transgenic mouse brain after 1 to 24 hrs; type: functional, organism-based
Method in brief: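 Single oral dose of 15 or 50 mg/kg in G2019S human LRRK2 BAC transgenic mice. Hippocampus sampled at 1, 3, 6 and 12 h (n = 4/dose) and at 24 h (n = 1) to measure pSer1292 LRRK2 and brain compound levels. Inhibition expressed relative to vehicle-dosed mice (n = 3), with a direct inhibition PK/PD model fitted.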

Mus musculus [13] = assay: Inhibition of LRRK2 G2019S mutant phosphorylation at Ser1292 in ip dosed BAC transgenic mouse brain after 1 to 24 hrs; type: functional, organism-based
Method in brief: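 Single ip injection of 10 or 50 mg/kg in BAC transgenic mice expressing human G2019S LRRK2. Hippocampus collected at 1, 2.5 or 6 h post-dose (n = 3/dose). pSer1292 LRRK2 and compound concentration measured in brain. Percent inhibition normalised to vehicle-dosed mice (n = 3), with a direct inhibition model fitted to the data.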

[14] = molecular target: 5-hydroxytryptamine receptor 2B (Homo sapiens) (UniProt P41595); assay: Inhibition of recombinant human 5HT2B receptor expressed in CHO cells at 10 uM; type: cell-based
Sequence of 5-hydroxytryptamine receptor 2B (Homo sapiens) (P41595 whole entry): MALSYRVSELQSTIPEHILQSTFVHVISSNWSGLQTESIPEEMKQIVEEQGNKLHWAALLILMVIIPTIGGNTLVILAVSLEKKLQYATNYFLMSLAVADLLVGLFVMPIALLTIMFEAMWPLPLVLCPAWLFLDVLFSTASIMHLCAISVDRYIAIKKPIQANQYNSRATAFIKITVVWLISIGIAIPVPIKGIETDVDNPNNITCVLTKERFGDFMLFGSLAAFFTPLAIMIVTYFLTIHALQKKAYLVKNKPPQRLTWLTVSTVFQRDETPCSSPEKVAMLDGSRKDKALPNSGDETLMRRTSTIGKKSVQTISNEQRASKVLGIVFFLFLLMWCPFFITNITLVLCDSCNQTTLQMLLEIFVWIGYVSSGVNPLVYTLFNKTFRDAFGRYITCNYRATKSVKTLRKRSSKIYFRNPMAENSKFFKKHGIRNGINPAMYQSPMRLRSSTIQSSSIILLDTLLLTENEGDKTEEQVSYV

[15] = molecular target: ALK tyrosine kinase receptor (Homo sapiens) (UniProt Q9UM73); assay: Inhibition of ALK at 0.1 uM
Sequence of ALK tyrosine kinase receptor (Homo sapiens) (Q9UM73 19-1620 limits assumed): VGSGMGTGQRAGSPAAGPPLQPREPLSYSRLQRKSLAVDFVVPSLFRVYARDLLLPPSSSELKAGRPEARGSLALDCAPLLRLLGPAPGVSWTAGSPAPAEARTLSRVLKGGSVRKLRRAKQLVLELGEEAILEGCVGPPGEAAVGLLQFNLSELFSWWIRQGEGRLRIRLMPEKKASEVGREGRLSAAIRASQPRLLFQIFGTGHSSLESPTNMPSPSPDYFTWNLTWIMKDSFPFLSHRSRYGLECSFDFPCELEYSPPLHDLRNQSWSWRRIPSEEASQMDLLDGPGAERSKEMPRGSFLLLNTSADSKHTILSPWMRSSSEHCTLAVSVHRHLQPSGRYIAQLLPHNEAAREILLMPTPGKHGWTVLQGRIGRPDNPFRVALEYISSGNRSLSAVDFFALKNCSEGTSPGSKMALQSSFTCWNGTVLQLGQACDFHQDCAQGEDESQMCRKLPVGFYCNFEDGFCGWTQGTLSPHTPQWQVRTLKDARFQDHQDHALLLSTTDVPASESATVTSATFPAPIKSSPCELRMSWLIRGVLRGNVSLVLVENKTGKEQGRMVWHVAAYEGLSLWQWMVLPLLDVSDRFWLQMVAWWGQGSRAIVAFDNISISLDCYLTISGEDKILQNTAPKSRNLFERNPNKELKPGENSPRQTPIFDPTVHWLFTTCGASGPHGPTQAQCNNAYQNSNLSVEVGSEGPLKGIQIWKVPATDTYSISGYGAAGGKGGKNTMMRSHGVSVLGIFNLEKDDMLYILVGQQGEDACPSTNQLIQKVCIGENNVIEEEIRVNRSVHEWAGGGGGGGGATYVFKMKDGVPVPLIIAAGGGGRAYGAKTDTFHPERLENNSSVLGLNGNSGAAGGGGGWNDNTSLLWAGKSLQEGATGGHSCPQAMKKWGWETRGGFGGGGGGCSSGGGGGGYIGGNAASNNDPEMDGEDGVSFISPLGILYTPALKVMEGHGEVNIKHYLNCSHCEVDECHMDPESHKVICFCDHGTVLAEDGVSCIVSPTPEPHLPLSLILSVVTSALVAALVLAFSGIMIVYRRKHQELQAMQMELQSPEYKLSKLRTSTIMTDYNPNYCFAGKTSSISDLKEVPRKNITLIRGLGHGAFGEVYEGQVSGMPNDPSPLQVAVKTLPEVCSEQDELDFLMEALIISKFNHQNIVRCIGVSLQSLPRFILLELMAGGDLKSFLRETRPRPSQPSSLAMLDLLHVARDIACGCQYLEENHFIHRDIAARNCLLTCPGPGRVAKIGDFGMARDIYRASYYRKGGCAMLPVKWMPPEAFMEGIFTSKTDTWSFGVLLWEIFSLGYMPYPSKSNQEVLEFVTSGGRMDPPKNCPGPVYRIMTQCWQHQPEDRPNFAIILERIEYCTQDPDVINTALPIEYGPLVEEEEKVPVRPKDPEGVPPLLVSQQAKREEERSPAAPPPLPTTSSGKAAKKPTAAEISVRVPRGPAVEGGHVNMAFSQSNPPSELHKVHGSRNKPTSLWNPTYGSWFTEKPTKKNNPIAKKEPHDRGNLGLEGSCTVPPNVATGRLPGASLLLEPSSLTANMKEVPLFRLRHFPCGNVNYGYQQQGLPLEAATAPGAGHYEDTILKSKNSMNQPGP
Method in brief: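 Percent inhibition measured in a commercial kinase selectivity profiling panel, with compound tested at a single concentration of 0.1 μM.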

[16] = Selectivity ratio of Ki for TTK to Ki for LRRK2
Method in brief: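 Ratio computed as TTK Ki, from a Lanthascreen assay, divided by LRRK2 Ki from the biochemical assay.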

[17] = molecular target: T1, Dual specificity protein kinase TTK (Homo sapiens) (UniProt P33981); assay: Inhibition of TTK at 0.1 uM
T1 sequence (whole entry): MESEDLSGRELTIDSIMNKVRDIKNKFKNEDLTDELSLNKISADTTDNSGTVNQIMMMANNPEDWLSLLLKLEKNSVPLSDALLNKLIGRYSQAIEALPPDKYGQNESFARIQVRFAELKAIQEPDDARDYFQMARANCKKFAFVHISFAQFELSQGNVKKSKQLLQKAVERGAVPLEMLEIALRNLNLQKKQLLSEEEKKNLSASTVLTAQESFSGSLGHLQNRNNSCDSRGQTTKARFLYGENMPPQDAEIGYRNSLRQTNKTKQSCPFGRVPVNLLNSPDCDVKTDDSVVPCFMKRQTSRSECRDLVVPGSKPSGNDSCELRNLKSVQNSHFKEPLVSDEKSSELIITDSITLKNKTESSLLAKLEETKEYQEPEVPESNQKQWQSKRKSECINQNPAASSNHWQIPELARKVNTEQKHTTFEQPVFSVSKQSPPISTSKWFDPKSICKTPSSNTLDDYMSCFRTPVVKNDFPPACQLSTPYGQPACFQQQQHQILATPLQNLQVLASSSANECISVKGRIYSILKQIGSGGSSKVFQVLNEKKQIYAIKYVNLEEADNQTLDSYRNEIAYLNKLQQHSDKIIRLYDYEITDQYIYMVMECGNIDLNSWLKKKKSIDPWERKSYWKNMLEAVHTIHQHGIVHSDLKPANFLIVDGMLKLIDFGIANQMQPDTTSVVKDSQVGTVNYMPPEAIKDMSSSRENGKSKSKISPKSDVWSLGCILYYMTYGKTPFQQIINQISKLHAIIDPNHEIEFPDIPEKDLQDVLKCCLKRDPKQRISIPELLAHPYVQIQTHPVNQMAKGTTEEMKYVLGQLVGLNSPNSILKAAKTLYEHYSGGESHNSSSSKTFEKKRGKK
Method in brief: (§1)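 Percent inhibition of TTK activity measured at 0.1 μM and 1 μM in a kinase selectivity profiling panel.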

MDR1 (human) = assay: Apparent permeability from apical to basolateral side of MDCK cells expressing human MDR1; type: ADME, cell-based, Canis lupus familiaris; conditions: dog
Method in brief: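 Transport measured in an MDCK cell line transfected with human P-gp (MDR1); apical-to-basolateral and basolateral-to-apical permeability determined; efflux ratio taken as (B−A)/(A−B).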

[18] = Plasma protein binding in rat; type: ADME, cell-free; conditions: read-out: PPB (converted)
Method in brief: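 Plasma protein binding measured in vitro in rat plasma; used to convert total clearance to unbound clearance and total to unbound plasma levels.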

[19] = Clearance in rat hepatocytes; type: ADME, cell-based, Liver, Hepatocyte
Method in brief: (§2)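 Metabolic stability determined in vitro in cryopreserved hepatocytes, human and rat.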

[20] = Clearance in human hepatocytes; type: ADME, cell-based, Liver, Hepatocyte; method in brief: as §2
[21] = Selectivity ratio of Ki for JAK2 to Ki for LRRK2
Method in brief: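 Ratio computed as JAK2 Ki divided by LRRK2 Ki, both from biochemical assays.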

[22] = molecular target: T2, Leucine-rich repeat serine/threonine-protein kinase 2 (Homo sapiens, UniProt Q5S007); assay: Inhibition of autophosphorylation of LRRK2 in human HEK293 cells; type: cell-based
T2 sequence (Q5S007 whole entry): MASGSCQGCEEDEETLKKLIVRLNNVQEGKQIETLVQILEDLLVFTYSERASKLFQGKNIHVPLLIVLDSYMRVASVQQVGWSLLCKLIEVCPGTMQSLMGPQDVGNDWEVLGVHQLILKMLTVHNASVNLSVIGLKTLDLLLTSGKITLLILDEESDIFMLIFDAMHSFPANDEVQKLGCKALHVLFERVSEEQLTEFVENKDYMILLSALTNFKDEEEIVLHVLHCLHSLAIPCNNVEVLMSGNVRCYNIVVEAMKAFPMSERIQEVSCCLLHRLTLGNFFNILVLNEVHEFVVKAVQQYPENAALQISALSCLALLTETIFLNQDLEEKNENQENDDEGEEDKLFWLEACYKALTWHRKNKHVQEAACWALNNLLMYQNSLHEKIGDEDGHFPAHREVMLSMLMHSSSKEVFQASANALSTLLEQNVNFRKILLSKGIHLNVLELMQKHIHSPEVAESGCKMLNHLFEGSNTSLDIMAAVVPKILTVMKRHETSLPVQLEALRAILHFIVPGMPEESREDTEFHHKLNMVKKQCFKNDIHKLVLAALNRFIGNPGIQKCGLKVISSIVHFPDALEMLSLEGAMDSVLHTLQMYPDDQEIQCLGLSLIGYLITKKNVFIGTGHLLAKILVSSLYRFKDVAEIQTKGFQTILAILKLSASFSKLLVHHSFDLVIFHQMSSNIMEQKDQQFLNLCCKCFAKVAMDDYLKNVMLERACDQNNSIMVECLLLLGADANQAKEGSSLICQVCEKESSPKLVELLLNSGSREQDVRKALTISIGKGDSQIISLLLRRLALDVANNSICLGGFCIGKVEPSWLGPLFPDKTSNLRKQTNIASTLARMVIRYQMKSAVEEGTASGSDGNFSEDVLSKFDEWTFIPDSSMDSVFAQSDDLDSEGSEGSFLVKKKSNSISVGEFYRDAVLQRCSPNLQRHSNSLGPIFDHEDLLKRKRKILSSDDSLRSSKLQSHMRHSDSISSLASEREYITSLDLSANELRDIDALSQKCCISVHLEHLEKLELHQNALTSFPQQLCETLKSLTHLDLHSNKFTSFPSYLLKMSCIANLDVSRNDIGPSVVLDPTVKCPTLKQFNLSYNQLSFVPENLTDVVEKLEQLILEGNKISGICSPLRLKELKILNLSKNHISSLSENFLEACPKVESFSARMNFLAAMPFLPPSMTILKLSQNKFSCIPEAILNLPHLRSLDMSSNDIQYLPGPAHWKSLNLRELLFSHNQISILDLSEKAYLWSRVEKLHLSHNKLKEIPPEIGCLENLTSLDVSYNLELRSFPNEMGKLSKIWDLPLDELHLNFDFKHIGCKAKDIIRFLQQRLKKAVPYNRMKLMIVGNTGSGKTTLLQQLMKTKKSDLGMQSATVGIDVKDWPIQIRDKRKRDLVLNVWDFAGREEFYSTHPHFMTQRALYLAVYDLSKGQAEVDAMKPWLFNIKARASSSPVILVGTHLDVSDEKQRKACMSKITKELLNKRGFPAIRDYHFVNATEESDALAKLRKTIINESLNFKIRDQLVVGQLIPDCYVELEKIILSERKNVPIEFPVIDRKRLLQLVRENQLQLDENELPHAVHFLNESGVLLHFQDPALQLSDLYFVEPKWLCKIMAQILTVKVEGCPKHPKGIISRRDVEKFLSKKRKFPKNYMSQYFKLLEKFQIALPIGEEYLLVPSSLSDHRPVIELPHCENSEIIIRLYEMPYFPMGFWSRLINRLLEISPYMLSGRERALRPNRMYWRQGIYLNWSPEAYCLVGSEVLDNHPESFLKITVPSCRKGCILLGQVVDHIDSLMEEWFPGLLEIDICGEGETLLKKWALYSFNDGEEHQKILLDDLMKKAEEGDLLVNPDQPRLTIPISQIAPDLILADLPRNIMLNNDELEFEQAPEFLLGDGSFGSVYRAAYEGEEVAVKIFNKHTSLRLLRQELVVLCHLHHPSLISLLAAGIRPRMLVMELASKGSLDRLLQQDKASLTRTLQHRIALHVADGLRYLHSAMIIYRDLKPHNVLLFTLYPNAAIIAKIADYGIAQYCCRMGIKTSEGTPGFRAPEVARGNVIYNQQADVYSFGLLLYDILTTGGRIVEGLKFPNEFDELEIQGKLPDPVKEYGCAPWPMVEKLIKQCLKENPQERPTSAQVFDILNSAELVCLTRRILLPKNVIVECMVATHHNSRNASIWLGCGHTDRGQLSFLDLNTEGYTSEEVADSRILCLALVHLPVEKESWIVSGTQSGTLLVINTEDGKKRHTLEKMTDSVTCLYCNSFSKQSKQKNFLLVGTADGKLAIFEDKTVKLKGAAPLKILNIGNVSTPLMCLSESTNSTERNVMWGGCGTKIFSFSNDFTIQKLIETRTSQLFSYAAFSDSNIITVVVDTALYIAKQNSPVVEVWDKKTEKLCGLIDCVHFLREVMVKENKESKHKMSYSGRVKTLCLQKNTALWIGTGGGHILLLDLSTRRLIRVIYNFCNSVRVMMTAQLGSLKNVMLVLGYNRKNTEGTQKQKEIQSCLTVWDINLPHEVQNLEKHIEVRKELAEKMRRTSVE

[23] = molecular target: T2, Leucine-rich repeat serine/threonine-protein kinase 2; assay: Inhibition of LRRK2 using FAM-LRRKtide as substrate after 120 mins by microfluidic capillary electrophoresis assay
[24] = molecular target: T2, Leucine-rich repeat serine/threonine-protein kinase 2; conditions: 0.1 uM
MDCK = assay: Efflux ratio of permeability from basolateral to apical over apical to basolateral side in MDCK cells expressing human MDR1; conditions: dog
[25] = Solubility of the compound; type: physicochemical
Cytochrome P450 1A2 = molecular target: T3, Cytochrome P450 1A2 (Homo sapiens, UniProt P05177); assay: Time dependent inhibition of CYP1A2; type: ADME
T3 sequence (P05177 whole entry): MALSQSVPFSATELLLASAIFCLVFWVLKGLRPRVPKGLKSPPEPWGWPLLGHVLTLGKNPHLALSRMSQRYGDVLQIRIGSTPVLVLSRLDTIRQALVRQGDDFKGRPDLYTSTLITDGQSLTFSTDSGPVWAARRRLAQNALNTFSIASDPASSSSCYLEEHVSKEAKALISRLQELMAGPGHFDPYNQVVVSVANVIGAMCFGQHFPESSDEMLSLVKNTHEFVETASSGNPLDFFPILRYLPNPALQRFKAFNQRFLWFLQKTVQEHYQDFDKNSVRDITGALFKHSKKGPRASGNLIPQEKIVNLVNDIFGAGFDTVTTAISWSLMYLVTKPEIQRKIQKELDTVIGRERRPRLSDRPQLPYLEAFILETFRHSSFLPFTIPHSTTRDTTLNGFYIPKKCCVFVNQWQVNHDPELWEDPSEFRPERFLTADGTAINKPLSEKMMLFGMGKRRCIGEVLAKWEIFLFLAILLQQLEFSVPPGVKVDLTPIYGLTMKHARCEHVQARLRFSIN

Mus musculus [26] = species on record: Mus musculus; assay: Genotoxicity in mouse by micronucleus study; type: toxicity, organism-based; conditions: in vivo
PBL = assay: Genotoxicity in human PBL assessed as induction of micronuclei formation; type: toxicity, cell-based
[27] = molecular target: T4, Dual specificity protein kinase TTK (Homo sapiens, UniProt P33981); assay: Inhibition of TTK
T4 sequence (P33981 whole entry): T1 sequence (whole entry)
Method in brief: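 TTK Ki determined in a Lanthascreen biochemical assay.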

[28] = molecular target: T1, Dual specificity protein kinase TTK (Homo sapiens); assay: Inhibition of TTK at 1 uM; method in brief: as §1

SMILES | Ratio Ki [16] | inhibition [17] [%] | Papp A→B (MDR1 (human)) [×10⁻⁶ cm/s] | fraction unbound [18] | CLhep predicted [19] [mL/min/kg] | CLhep predicted [20] [mL/min/kg] | Ratio Ki [21] | IC50 [22] [nM] | Ki [23] [nM] | Ratio (MDCK) | also measured
CCNc1nc(Nc2cc(F)c(C(=O)N3CCOCC3)cc2OC)ncc1C(F)(F)F | 53 | > 65 | 10.4 | 0.034 | 14 | 3.2 | > 3200 | 9 | 1 | 0.9 | Ratio (Nucleic Acid): 0.82; fAUC (Cynomolgus monkey [1]): 7.8 µM·h; Kp uu at 168 h [2]: 0.6; fAUC (Cynomolgus monkey [3]): 3.1 µM·h; fAUC (Cynomolgus monkey [4]): 0.8 µM·h; fAUC (Rattus norvegicus [5]): 4.7 µM·h; fAUC (Rattus norvegicus [6]): 3.9 µM·h; fAUC (Rattus norvegicus [7]): 0.8 µM·h; Activity (Rattus norvegicus [8]): Non-toxic; fAUC (Rattus norvegicus [9]): 5.95 µM·h; Activity (Rattus norvegicus [10]): Non-toxic; fraction unbound [11]: 0.055; inhibition (Mus musculus [12]): Dose-dependent effect; inhibition (Mus musculus [13]): Dose-dependent effect; inhibition [14]: > 70%; inhibition [15]: > 65%; inhibition [24]: > 65%
CNc1nc(Nc2ccc(-c3nnnn3C)cc2Cl)ncc1C(F)(F)F | 3.3 |  |  |  |  |  |  | 100 | 8 | 0.7 | solubility [25]: Insoluble; inhibition (INH) (Cytochrome P450 1A2): Active
CNc1nc(Nc2ccc(C(=O)N3CCOCC3)cc2OC)ncc1C(F)(F)F | 13 | 55 | 18.2 | 0.137 | 7.6 | 1.8 | > 1930 | 9 | 2 | 1.2 | Activity (Mus musculus [26]): Toxic; Activity (PBL): Toxic; Ki [27]: 25 nM; inhibition [28]: 98%
